Laboratory results published in ChEMBL document CHEMBL4422663, “Suppression of Tumor Growth and Metastases by Targeted Intervention in Urokinase Activity with Cyclic Peptides” (J Med Chem, 2019).
Active and inactive are the calls of the source. The rule behind the calls is not given here. Positions of bridges follow the written chain, without caps; N, C: chain ends. Residues, ends and D or L forms follow the SMILES beside them.

Legend:
Plasma kallikrein = Plasma kallikrein (Homo sapiens, UniProt P03952); assay: Inhibition of human plasma kallikrein preincubated for 15 mins followed by chromogenic substrate addition
Chain of Plasma kallikrein (P03952 20-390 limits assumed): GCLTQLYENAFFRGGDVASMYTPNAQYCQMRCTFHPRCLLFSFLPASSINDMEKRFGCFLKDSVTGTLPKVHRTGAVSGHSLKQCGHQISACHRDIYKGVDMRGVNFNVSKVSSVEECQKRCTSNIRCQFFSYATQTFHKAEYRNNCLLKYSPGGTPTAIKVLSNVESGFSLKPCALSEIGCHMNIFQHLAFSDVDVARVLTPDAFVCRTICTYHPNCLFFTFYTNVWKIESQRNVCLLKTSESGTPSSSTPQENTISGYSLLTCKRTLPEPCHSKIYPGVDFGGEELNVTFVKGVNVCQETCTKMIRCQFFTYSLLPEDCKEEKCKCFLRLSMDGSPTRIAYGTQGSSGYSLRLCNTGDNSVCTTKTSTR
Chain of Plasma kallikrein (P03952 391-638 limits assumed): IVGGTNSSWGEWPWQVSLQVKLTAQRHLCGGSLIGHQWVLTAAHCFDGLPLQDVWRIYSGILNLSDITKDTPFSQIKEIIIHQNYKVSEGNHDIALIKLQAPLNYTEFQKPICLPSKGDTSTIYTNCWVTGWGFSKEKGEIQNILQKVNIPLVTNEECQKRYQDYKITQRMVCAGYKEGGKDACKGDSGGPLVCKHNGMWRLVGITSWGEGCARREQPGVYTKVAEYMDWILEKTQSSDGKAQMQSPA

[1] = target: Vitamin K-dependent protein C (Homo sapiens, UniProt P04070); assay: Inhibition of human activated protein C preincubated for 15 mins followed by chromogenic substrate addition
Chain of Vitamin K-dependent protein C (P04070 43-197 limits assumed): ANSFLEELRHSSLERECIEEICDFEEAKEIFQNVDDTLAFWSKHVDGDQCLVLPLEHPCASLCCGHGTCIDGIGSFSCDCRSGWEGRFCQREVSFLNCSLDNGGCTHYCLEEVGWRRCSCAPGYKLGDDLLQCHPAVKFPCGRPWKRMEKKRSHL
Chain of Vitamin K-dependent protein C (P04070 212-461 limits assumed): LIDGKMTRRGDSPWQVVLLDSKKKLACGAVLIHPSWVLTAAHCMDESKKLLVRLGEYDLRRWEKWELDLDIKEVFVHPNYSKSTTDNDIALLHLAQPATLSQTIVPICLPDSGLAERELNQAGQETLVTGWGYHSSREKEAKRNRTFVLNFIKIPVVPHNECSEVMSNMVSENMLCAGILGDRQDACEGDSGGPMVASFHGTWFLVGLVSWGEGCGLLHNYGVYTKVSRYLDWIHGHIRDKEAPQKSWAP

Plasminogen = Plasminogen (Mus musculus, UniProt P20918); assay: Inhibition of mouse plasmin preincubated for 15 mins followed by chromogenic substrate addition
Chain of Plasminogen (P20918 98-581 limits assumed): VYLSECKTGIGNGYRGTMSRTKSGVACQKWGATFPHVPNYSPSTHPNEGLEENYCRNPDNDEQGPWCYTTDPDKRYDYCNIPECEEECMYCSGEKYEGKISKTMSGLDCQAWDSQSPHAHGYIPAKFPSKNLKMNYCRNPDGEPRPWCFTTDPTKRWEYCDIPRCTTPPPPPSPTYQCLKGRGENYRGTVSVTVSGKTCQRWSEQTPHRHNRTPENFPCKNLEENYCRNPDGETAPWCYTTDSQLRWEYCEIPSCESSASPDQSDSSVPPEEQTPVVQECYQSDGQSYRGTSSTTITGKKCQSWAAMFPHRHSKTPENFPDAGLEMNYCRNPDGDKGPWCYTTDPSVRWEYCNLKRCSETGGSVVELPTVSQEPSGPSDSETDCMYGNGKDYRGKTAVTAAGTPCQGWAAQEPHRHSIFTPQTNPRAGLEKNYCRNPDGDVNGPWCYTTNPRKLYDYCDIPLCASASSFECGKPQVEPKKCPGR
Chain of Plasminogen (P20918 582-812 limits assumed): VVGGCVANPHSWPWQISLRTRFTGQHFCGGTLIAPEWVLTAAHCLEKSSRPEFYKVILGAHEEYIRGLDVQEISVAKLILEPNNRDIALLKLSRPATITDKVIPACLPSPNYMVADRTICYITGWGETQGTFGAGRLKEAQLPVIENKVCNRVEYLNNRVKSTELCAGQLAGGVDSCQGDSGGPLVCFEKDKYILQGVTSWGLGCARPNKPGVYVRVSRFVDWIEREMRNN

[2] = target: Urokinase-type plasminogen activator (Homo sapiens, UniProt P00749); assay: Inhibition of human uPA preincubated for 15 mins followed by chromogenic substrate addition
CT26 [3] = assay: Cytotoxicity against mouse CT26 cells at 100 uM; format: cell-based; details: ct26, 100 µM
CT26 [4] = assay: Antimetastatic activity against GFP-fused mouse CT26 cells allografted in Balb/c mouse assessed as reduction in relative fluorescence at 11.3 mg/kg, ip administered daily for 15 days by fluorescence-based assay; format: functional; details: 360 h
Method in brief: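 Lung metastasis model: male Balb/c mice (~20 g, 6/group) given 10^6 GFP-CT-26 cells i.v. with peptide or saline, daily i.p. dosing Day 1–15, sacrificed Day 16. Resected lungs imaged for GFP with 488 nm excitation, emission 520; signal collected over 20×20 mm2 per lung; non-implanted normal group used for background subtraction.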

[5] = target: Urokinase-type plasminogen activator (Mus musculus) (UniProt P06869); assay: Binding affinity to mouse uPA assessed as dissociation rate constant after 600 secs by SPR assay
Chain of Urokinase-type plasminogen activator (Mus musculus) (P06869 21-178 limits assumed): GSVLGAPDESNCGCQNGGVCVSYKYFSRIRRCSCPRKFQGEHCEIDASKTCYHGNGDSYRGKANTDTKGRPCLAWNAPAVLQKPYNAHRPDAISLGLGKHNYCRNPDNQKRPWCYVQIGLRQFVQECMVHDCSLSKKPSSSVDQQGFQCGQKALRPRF
Chain of Urokinase-type plasminogen activator (Mus musculus) (P06869 180-433 limits assumed): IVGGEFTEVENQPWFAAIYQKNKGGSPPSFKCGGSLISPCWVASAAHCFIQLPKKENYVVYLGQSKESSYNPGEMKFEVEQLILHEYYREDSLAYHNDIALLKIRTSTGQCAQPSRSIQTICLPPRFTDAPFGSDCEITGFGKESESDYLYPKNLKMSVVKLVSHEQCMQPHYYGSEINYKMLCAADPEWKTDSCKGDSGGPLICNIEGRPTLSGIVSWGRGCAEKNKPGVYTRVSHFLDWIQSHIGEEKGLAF

CT26 [6] = assay: Antimetastatic activity against GFP-fused mouse CT26 cells allografted in Balb/c mouse assessed as reduction genomic DNA of metastatic cells at 11.3 mg/kg, ip administered daily for 15 days by qPCR analysis; format: functional; details: 360 h
Method in brief: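 Male Balb/c mice (~20 g, 6/group) given 10^6 GFP-CT-26 cells i.v. in 200 µl mixed with peptide or saline, then daily i.p. peptide Day 1–15; sacrificed Day 16. Lung total DNA isolated after homogenization; 200 ng per SYBR Green qPCR, quantified against standard curve of CT-26 DNA spiked into normal lung DNA (0.135%-100%).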

CT26 [7] = assay: Anti-tumor activity against GFP expressing mouse CT26 cells allografted in Balb/c mouse assessed as tumor growth inhibition at 11.3 mg/kg, ip administered daily for 15 days and measured on day 16 […]; format: functional; details: read-out: TGI
Method in brief: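 CT-26 cells implanted subcutaneously in right flank of Balb/c mice; once tumors reached about 150~200 mm3, daily intraperitoneal dosing with peptide or saline for 15 days. Mice sacrificed on Day 16; tumors resected and weighed; tumor growth reduction relative to saline group.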

[8] = target: Urokinase-type plasminogen activator (Mus musculus) (UniProt P06869); assay: Potency index, ratio of Ki for LD1 to Ki for test compound for inhibition of mouse uPA preincubated for 15 mins followed by chromogenic substrate addition
CT26 [9] = assay: Antimetastatic activity against GFP-fused mouse CT26 cells allografted in Balb/c mouse assessed as reduction in tumor nodule numbers at 11.3 mg/kg, ip administered daily for 15 days by fluorescence-based assay; format: functional; details: 360 h
Method in brief: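 Lung metastasis model: male Balb/c mice (~20 g, 6/group) given 10^6 GFP-CT-26 cells i.v. with peptide or saline, daily i.p. dosing Day 1–15, sacrificed Day 16. Surface tumor nodules on pleural surfaces counted per lung after soaking in formaldehyde.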

[10] = target: T1, Suppressor of tumorigenicity 14 protein (Homo sapiens, UniProt Q9Y5Y6); assay: Inhibition of human matriptase preincubated for 15 mins followed by chromogenic substrate addition
T1 sequence (Q9Y5Y6 whole entry): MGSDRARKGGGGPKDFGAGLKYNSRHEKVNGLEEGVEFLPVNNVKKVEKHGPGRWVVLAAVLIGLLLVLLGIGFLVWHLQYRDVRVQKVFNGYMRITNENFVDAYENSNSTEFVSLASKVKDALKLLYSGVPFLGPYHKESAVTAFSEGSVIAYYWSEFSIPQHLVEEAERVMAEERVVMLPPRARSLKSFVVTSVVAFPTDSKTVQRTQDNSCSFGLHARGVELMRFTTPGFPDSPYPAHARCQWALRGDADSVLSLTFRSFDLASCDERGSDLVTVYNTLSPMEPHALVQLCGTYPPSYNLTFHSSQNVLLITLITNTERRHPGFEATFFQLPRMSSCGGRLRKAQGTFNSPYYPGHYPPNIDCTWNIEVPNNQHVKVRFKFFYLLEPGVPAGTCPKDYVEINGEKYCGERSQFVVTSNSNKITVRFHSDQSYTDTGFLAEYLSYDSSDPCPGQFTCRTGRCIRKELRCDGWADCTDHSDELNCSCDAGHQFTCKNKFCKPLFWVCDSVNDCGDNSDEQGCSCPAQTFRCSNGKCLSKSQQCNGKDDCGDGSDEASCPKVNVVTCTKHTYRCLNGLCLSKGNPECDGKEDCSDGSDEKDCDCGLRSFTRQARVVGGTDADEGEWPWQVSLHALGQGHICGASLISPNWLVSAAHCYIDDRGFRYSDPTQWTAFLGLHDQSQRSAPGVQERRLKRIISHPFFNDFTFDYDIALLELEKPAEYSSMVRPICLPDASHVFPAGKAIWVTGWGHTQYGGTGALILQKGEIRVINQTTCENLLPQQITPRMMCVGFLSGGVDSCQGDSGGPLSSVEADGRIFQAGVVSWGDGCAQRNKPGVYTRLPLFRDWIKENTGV

CT26 [11] = assay: Antimetastatic activity against mouse CT26 cells allografted in Balb/c mouse assessed as prolongation of mouse survival time at 11.3 mg/kg, ip administered daily for 15 days; format: functional, organism-based
CT26 [12] = assay: Antimetastatic activity against GFP-fused mouse CT26 cells allografted in Balb/c mouse assessed as reduction in tumor nodule numbers at 1.13 mg/kg, ip administered daily for 15 days by fluorescence-based assay; format: functional, organism-based
Method in brief: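 Male Balb/c mice received 10^6 GFP-CT-26 cells iv and daily ip dosing on Days 1–15. On Day 16, pleural-surface tumor nodules per lung were counted after soaking in formaldehyde.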

CT26 [13] = assay: Antimetastatic activity against GFP-fused mouse CT26 cells allografted in Balb/c mouse assessed as reduction in hyperplastic weights at 11.3 mg/kg, ip administered daily for 15 days by fluorescence-based assay; format: functional; details: 360 h
Method in brief: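 Lung metastasis model: male Balb/c mice (~20 g, 6/group) given 10^6 GFP-CT-26 cells i.v. with peptide or saline, then daily i.p. dosing Day 1–15. Lungs resected and weighed immediately at sacrifice on Day 16; hyperplastic weight = lung weight minus weight of lungs from non-implanted normal mice.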

CT26 [14] = assay: Antimetastatic activity against GFP-fused mouse CT26 cells allografted in Balb/c mouse assessed as reduction in relative fluorescence at 1.13 mg/kg, ip administered daily for 15 days by fluorescence-based assay; format: functional, organism-based
Method in brief: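 After iv GFP-CT-26 implantation (10^6 cells) in male Balb/c and daily ip dosing Days 1–15, lungs were removed on Day 16. Whole-lung GFP was imaged with 488 nm excitation (em 520) and quantified over a 20×20 mm2 area per lung. Non-implanted lungs served as background.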

[15] = target: Urokinase-type plasminogen activator (Mus musculus, UniProt P06869); assay: Inhibition of mouse uPA serine protease domain preincubated for 15 mins followed by chromogenic substrate addition
Chain of Urokinase-type plasminogen activator (Mus musculus, UniProt P06869) (P06869 21-178 limits assumed): as the sequence (P06869 21-178 limits assumed) above
Chain of Urokinase-type plasminogen activator (Mus musculus, UniProt P06869) (P06869 180-433 limits assumed): as the sequence (P06869 180-433 limits assumed) above

CC[C@H](C)[C@@H]1NC(=O)[C@H](Cc2ccc(O)cc2)NC(=O)[C@H](CCCNC(=N)N)NC(=O)[C@H](CO)NC(=O)[C@H](Cc2ccc(O)cc2)NC(=O)[C@H](C)NC(=O)[C@@H]2CCCN2C(=O)[C@@H](N)CSSC[C@@H](C(=O)O)NC(=O)CNC1=O (H-CPAYSRYIGC-OH; disulfide 1-10)
Ki (Plasma kallikrein): > 25 µM
Ki [1]: > 25 µM
Ki (Plasminogen): > 25 µM
Ki [2]: 0.34 µM
Activity (CT26 [3]): Non-Toxic
inhibition in vivo at 11.3 mg/kg (CT26 [4]): 50%
K [5]: 0.00066 s⁻¹
inhibition in vivo at 11.3 mg/kg (CT26 [6]): 49.8%
inhibition in vivo at 11.3 mg/kg (CT26 [7]): 56.8%
Ratio Ki [8]: 81
inhibition in vivo at 11.3 mg/kg (CT26 [9]): 46.5%
Ki [10]: > 25 µM
Activity (CT26 [11]): inactive
Activity (CT26 [12]): inactive
inhibition in vivo at 11.3 mg/kg (CT26 [13]): 51.7%
Activity (CT26 [14]): inactive
Ki [15]: 0.0153 µM
